# From PubChem BioAssay
# A selection: hits, their analogues and other compounds. The true share with any hit is near 2.1%.
# GRK2 aptamer HTS = compounds blocking aptamer binding on GRK2 – biochemical, human GRK2, bead flow cytometry, HTS, primary screen | Beta-adrenergic receptor kinase 1 (Homo sapiens), P25098 | FAM-aptamer displacement from GRK2 | inhibition of aptamer binding, % at 10 µM | actives 0.59% (n = 330,000) | AID 488847, 2010;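 active = inhibition of aptamer binding above 40%, roughly 3 SD of noise, on plates passing a quality check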;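 note: median bead fluorescence of bound FAM aptamer so fluorescent compounds give negative values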
# DNMT1 block = human DNMT1 methyltransferase inhibitors, primary screen, biochemical, molecular beacon, fluorescence, HinP1I cleavage, uHTS; DNA (cytosine-5)-methyltransferase 1 (Homo sapiens), P26358; actives 0.83% (n = 360,000); inhibition (reported as % activation of signal), % at 10 µM; in the data active = inhibition above about 50%
# Target sequence (P26358 504-1616 limits assumed): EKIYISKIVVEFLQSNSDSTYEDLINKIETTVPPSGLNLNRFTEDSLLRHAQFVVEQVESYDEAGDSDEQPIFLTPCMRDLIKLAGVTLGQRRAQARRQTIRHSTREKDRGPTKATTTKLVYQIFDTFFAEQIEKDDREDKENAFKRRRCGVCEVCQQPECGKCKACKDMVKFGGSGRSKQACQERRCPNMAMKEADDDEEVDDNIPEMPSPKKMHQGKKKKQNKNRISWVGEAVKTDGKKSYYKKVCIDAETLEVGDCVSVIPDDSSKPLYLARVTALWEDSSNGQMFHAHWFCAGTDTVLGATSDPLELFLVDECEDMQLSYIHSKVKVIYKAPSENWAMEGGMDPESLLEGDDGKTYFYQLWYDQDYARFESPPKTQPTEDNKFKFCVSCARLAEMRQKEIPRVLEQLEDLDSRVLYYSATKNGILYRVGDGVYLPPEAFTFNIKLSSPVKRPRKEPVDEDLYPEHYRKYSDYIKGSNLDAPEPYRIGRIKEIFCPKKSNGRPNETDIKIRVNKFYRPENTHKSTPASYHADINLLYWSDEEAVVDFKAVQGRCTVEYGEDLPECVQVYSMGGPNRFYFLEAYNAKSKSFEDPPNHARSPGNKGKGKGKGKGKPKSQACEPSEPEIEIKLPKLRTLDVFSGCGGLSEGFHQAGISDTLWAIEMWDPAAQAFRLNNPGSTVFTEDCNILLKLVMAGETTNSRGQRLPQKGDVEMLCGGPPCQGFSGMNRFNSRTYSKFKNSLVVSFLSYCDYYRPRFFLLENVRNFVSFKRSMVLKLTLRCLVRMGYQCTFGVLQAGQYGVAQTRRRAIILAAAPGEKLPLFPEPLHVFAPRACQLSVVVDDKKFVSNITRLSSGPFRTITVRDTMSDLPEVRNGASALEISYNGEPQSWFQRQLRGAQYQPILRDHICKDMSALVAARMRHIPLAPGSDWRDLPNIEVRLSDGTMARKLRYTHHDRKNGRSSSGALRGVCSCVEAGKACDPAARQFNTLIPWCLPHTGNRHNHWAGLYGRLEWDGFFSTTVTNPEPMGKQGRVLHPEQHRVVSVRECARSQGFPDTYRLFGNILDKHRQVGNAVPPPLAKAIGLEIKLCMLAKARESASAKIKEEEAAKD
# LMPTP block = LMPTP phosphatase inhibitors, primary screen, biochemical, fluorescence intensity, uHTS; Low molecular weight phosphotyrosine protein phosphatase (Homo sapiens), P24666; recombinant LMPTP-A, OMFP fluorogenic substrate; inhibition, % at 20 µM; actives 0.22% (n = 360,000);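 active = compounds that cut the enzyme signal by at least half of the control window in the single-dose screen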;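 note: plate controls were DMSO wells with enzyme plus substrate for no effect and substrate without enzyme for full effect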
#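 Material: LMPTP-A; amount: 0.625 nM enzyme; doses: single 20 µM dose; times: reaction 50 min, room temperature, dark; technique: fluorescence intensity of OMFP turnover product; benchmarks: no-enzyme and uninhibited controls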
# SUMO1 PPI mod = modulators of SUMO1 protein-protein interactions, primary screen, biochemical, uHTS; actives 0.33% (n = 360,000); inhibition, % at 20 µM; SUMO1 binding to a labelled peptide, TR-FRET, 1 h; Small ubiquitin-related modifier 1 (Homo sapiens), P63165; in the data active = inhibition above about 37%
# Scp-1 inhibitor = Scp-1 phosphatase inhibitors, primary screen, biochemical, colorimetric, uHTS; Recombinant Scp1, phosphopeptide, malachite green phosphate absorbance; actives 0.88% (n = 340,000); inhibition, % at 20 µM;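 active = inhibition above about 50% at 20 µM, limit read from the data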;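 note: plate controls were DMSO wells with enzyme for no effect and wells lacking enzyme for full effect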
#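 Test system – truncated SCP-1 phosphatase (76-261aa) · Reagent – Phosphorylated 17-residue peptide substrate · Incubation – 45 min room-temperature reaction, 5 min colour, 30 min stabiliser · Detection – colorimetric phosphate reagent with accelerator and stabiliser, absorbance at 630 nm · Measure – % inhibition at 20 µM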
# STEP inh = STEP phosphatase inhibitors, primary screen, biochemical, fluorescence intensity, uHTS; recombinant STEP, OMFP fluorogenic substrate; Tyrosine-protein phosphatase non-receptor type 5 (Homo sapiens), P54829; actives 0.25% (n = 360,000); inhibition, % at 20 µM;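 active = inhibition at 20 µM, scaled per plate between control wells, above about 37%, limit read from the data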;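 note: 0% = DMSO with enzyme and substrate and 100% = substrate only without enzyme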
#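 Measure: Control-normalized % inhibition with plate pattern correction | Test system: STEP phosphatase, cell-free reaction | Medium: pH 6.0 Bis-Tris with DTT and Tween 20 | Technique: Fluorescence, 480/540 nm | Times: Reaction 20 min, ambient temperature | Doses: Single compound dose of 20 µM, 1% DMSO final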
# GRK2 CP1 = GRK2 aptamer-displacing inhibitors, retest, confirmation, biochemical, cherry pick 1, bead flow cytometry; actives 4% (n = 2,000); bead-bound GRK2, FAM-aptamer displacement; shares compounds with GRK2 aptamer HTS; aptamer displacement, % at 10 µM; AID 504451, 2011;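 active = aptamer displacement above 40%, near three times the noise of non-fluorescent compounds, on plates passing quality checks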;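 note: negative values mostly reflect intrinsic compound fluorescence rather than true enhancement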
# FAM quench CP1 = counter-screen for GRK2 aptamer inhibitors: fluorescent aptamer quenchers; 2,000 tested, under 10 active; Carboxyfluorescein RNA aptamer on beads, flow cytometry quenching; hits give low values; fluorescence response (% of DMSO), % at 10 µM; shares compounds with GRK2 aptamer HTS;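 active = compounds that quench the bead-bound fluorescent RNA probe, cutting fluorescence to under half of the solvent control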;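 note: counterscreen run without GRK2 so only probe quenching by compound is measured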
# The depositor's hits bear a star; nt = no result given.
SMILES,GRK2 aptamer HTS,DNMT1 block,LMPTP block,SUMO1 PPI mod,Scp-1 inhibitor,STEP inh,GRK2 CP1,FAM quench CP1
Cc1ccccc1C(=O)NNC1CC(=O)N(c2ccc3c(c2)OCCO3)C1=O (centres undefined),0,-2,-2,0,-6,2,nt,nt
O=C(CN1CCCC1c1ccc2c(c1)OCCO2)NC(=O)Nc1ccccc1 (centres undefined),2,-1,-1,-8,-3,-1,nt,nt
O=C(/C=C/c1cccc(Br)c1)OCC(=O)N1CCN(c2ccccc2)CC1,76*,-3,1,-12,-3,2,1,99
O=C(NCC1CCN(Cc2cccc(Cl)c2)CC1)C1CCCN(c2ncnc3c2nc2n3CCCCC2)C1 (centres undefined),0,-2,1,8,-11,1,-6,100
CC1(C(=O)NCc2ccccc2)CN(S(C)(=O)=O)CC(=O)N1Cc1cccs1 (centres undefined),nt,nt,-2,-1,nt,nt,nt,nt
C/C(Cn1nnc2ccccc21)=N\OC(=O)c1ccccc1C,75*,3,-2,2,-3,-1,-17,96
CC(=O)Nc1sc(N/N=C\c2cccc(Cl)c2)nc1-c1cccs1,0,-20,0,-4,1,-5,nt,nt
O=C(NCCOc1ccccc1)C1C(=O)Nc2ccccc2C(=O)N1C1CCCCC1 (centres undefined),nt,nt,0,-1,nt,nt,nt,nt
CCN(CC)CC#CCOC(c1ccccc1)c1ccccc1,79*,20,1,1,-12,0,-5,99
CCOC(=O)c1c(-c2ccc(F)cc2)csc1NC(=O)C1CC=CCC1C(=O)O (centres undefined),95*,6,0,9,3,3,5,98
c1ccc(Cn2ncc3ccccc32)cc1,26,0,-1,-2,-3,1,2,98
CC(C)c1onc(C(=O)N(C)C2CCCCC2)c1[N+](=O)[O-],54*,-1,-1,-2,-4,2,2,101
COc1ccc2c(c1)C(=NNc1ccc(C(=O)O)cc1)c1cc(OC)ccc1-2,1,-6,11,-9,12,-1,nt,nt
O=C(NC1CCCC1)C1C(c2ccc(C(F)(F)F)cc2)=Nc2ccccc2N1C(=O)c1ccccc1 (centres undefined),nt,nt,5,-15,nt,nt,nt,nt
O=C1NC(=O)c2cc(NC(=O)C3CCCCC3)ccc21,100*,2,-31,-13,-3,-4,-9,99
O=C(CSc1nncs1)N1CCN(C(=O)c2ccco2)CC1,81*,-1,-1,-2,9,0,-1,100
CN(c1ccccc1)S(=O)(=O)c1cc(C(=O)OCC(=O)c2c(N)n(C)c(=O)n(C)c2=O)ccc1Cl,nt,-8,2,3,-9,-1,nt,nt
O=C(CCOc1ccccc1)Nc1ccnn1C1CCN(C(=O)CCC(F)(F)F)CC1,98*,-1,0,-1,-7,-1,0,98
